≈ marks a conversion by molar mass, not a printed value. Calls of active or inactive are those of the source. No cut-off for these calls is given here.
Legend:
KB [1] = assay: Cytotoxicity against human KB cells; type: functional, cell-based; conditions: read-out: ED50 (the source's name)
Lu1 [2] = assay: Cytotoxicity against human Lu1 cells; type: functional; conditions: read-out: ED50 (the source's name)
LNCaP [3] = assay: Cytotoxicity against human LNCAP cells; type: functional; conditions: read-out: ED50 (the source's name)
[4] = Cytotoxicity against human HUVEC; type: cell-based; conditions: HUVEC cells, read-out: ED50 (the source's name)
Micrococcus luteus [5] = assay: Antimicrobial activity against Micrococcus luteus after 18 hrs by zone-of-inhibition assay; type: functional, organism-based
Micrococcus luteus [6] = assay: Antimicrobial activity against Micrococcus luteus assessed as 99.9 % growth inhibition after 18 hrs by zone-of-inhibition assay; type: functional
Staphylococcus aureus [7] = assay: Antimicrobial activity against Staphylococcus aureus after 18 hrs by zone-of-inhibition assay; type: functional, organism-based
Staphylococcus aureus [8] = assay: Antimicrobial activity against Staphylococcus aureus assessed as 99.9 % growth inhibition after 18 hrs by zone-of-inhibition assay; type: functional
[9] = system: Mycolicibacterium smegmatis; assay: Antimicrobial activity against Mycobacterium smegmatis after 18 hrs by zone-of-inhibition assay; type: functional, organism-based
[10] = system: Mycolicibacterium smegmatis; assay: Antimicrobial activity against Mycobacterium smegmatis assessed as 99.9 % growth inhibition after 18 hrs by zone-of-inhibition assay; type: functional
Mycobacterium avium = assay: Antimicrobial activity against Mycobacterium avium after 18 hrs by zone-of-inhibition assay; type: functional, organism-based
Candida albicans [11] = assay: Antifungal activity against Candida albicans after 18 hrs by zone-of-inhibition assay; type: functional, organism-based; conditions: Candida albicans, 18 h
Cryptococcus neoformans [12] = assay: Antifungal activity against Cryptococcus neoformans after 18 hrs by zone-of-inhibition assay; type: functional, organism-based; conditions: Cryptococcus neoformans, 18 h
Cryptococcus neoformans [13] = assay: Antifungal activity against Cryptococcus neoformans assessed as 99.9 % growth inhibition after 18 hrs by zone-of-inhibition assay; type: functional
Saccharomyces cerevisiae [14] = assay: Antifungal activity against Saccharomyces cerevisiae after 18 hrs by zone-of-inhibition assay; type: functional, organism-based
Saccharomyces cerevisiae [15] = assay: Antifungal activity against Saccharomyces cerevisiae assessed as 99.9 % growth inhibition after 18 hrs by zone-of-inhibition assay; type: functional
Aspergillus niger [16] = assay: Antifungal activity against Aspergillus niger after 18 hrs by zone-of-inhibition assay; type: functional, organism-based
Aspergillus niger [17] = assay: Antifungal activity against Aspergillus niger assessed as 99.9 % growth inhibition after 18 hrs by zone-of-inhibition assay; type: functional
KB [18] = assay: Antitumor activity against human KB cell xenografted mouse by hollow fiber assay; type: functional, cell-based
Outline: (§1)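 Hollow fiber assay in mice with KB, LNCaP or Lu1 cells in fibers implanted at intraperitoneal and subcutaneous sites. Mice were treated by injection at doses from 1.25 to 10 mg/kg or up to 50 mg/kg. Tumor cell growth inhibition in the fibers was assessed at each site.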

Lu1 [19] = assay: Antitumor activity against human Lu1 cell xenografted mouse by hollow fiber assay; type: functional, cell-based; outline: as §1
LNCaP [20] = assay: Antitumor activity against human LNCAP cell xenografted mouse by hollow fiber assay; type: functional, cell-based; outline: as §1
Mus musculus [21] = assay: Toxicity in human KB cell xenografted mouse at 50 mg/kg; type: organism-based; design: dose 50 mg/kg; conditions: in vivo
Mus musculus [22] = assay: Toxicity in human LNCaP cell xenografted mouse at 50 mg/kg; type: organism-based; design: dose 50 mg/kg; conditions: in vivo
Mus musculus [23] = assay: Toxicity in human LU1 cell xenografted mouse at 50 mg/kg; type: organism-based; design: dose 50 mg/kg; conditions: in vivo
Candida albicans [24] = assay: Antimicrobial activity against Candida albicans assessed as 99.9 % growth inhibition after 18 hrs by zone-of-inhibition assay; type: functional

With `CC1=CC(=O)c2c(O)ccc(-c3ccc(O)c4c3C(=O)C(C)=CC4=O)c2C1=O` [MARITINONE] the EC50 (KB [1]) was 0.3 µg/mL (≈ 0.801 µM), the EC50 (Lu1 [2]) was 1.4 µg/mL (≈ 3.74 µM) and the EC50 (LNCaP [3]) was 2.2 µg/mL (≈ 5.88 µM). For the same compound, the CC50 [4] was 2.2 µg/mL (≈ 5.88 µM), the IC50 (Micrococcus luteus [5]) was 200 µg/mL (≈ 534 µM) and the Activity (Micrococcus luteus [6]) was greater than 1000 µg/mL. For the same compound, the IC50 (Staphylococcus aureus [7]) was 9 µg/mL (≈ 24 µM), the Activity (Staphylococcus aureus [8]) was 300 µg/mL and the IC50 [9] was 20 µg/mL (≈ 53.4 µM). For the same compound, the Activity [10] was 80 µg/mL, the IC50 (Mycobacterium avium) was 600 µg/mL (≈ 1600 µM) and the IC50 (Candida albicans [11]) was 40 µg/mL (≈ 107 µM). It also gave an IC50 (Cryptococcus neoformans [12]) of 20 µg/mL (≈ 53.4 µM), an Activity (Cryptococcus neoformans [13]) of 200 µg/mL and an IC50 (Saccharomyces cerevisiae [14]) of 9 µg/mL (≈ 24 µM). For the same compound, the Activity (Saccharomyces cerevisiae [15]) was 80 µg/mL, the IC50 (Aspergillus niger [16]) was 40 µg/mL (≈ 107 µM) and the Activity (Aspergillus niger [17]) was greater than 1000 µg/mL. The Activity (KB [18]) was “inactive”, the Activity (Lu1 [19]) was “inactive” and the Activity (LNCaP [20]) was “inactive”. The Activity (Mus musculus [21]) was “Toxic”, the Activity (Mus musculus [22]) was “Toxic” and the Activity (Mus musculus [23]) was “Toxic”. The Activity (Candida albicans [24]) was 40 µg/mL.

Reference: ChEMBL document CHEMBL1151249, “Cytotoxic and antimicrobial constituents of the bark of Diospyros maritima collected in two geographical locations in Indonesia” (J Nat Prod, 2004)
